Laboratory results published in ChEMBL document CHEMBL1135333, “Long-chain aminoalcohol and diamine derivatives induce apoptosis through a caspase-3 dependent pathway” (Bioorg Med Chem Lett, 2002).

These molecules were tested on Jurkat (assay: Inhibitory concentration required for 50% apoptosis induction was evaluated using jurkat cells (T-lymphoma cells); NA means not active.). Conditions: not given; call rule not given here.
Assay type: functional, cell-based, Homo sapiens
Method in brief: (§1)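 Jurkat T-lymphoma cells exposed 24 h to rising concentrations (0.1–100 μM). Ethanol-fixed cells then RNase-digested and stained with propidium iodide. Flow-cytometric cell-cycle analysis scored the hypodiploid (sub-G0/G1) fraction as apoptotic cells with fragmented DNA. IC50 taken from these concentration–response series.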

| SMILES | IC50 |
| --- | --- |
| CCCCCCCCCCCCCCC(CN(CC)CC)NCCCCC(=O)O (stereo not given) | Not Active |
| CCCCCCCCCCCCCCC(COC(=O)CCCCCC)NC(=O)CCCCCC (stereo not given) | Not Active |
| CCCCCCCCCCCCCCC(N)CNCC(=O)OCC (stereo not given) | Not Active |

Second part, the molecule after the results:

| IC50 | SMILES |
| --- | --- |
| Not Active | CCCCCCCCCCCCCCC(=O)NC(CCCCCCCCCCCCCC)COC(=O)CCCCCC (stereo not given) |
| Not Active | CCCCCCCCCCCCCCC(=O)NC(CCCCCCCCCCCCCC)COC(=O)CCCCCCCCCCCCCC (stereo not given) |

What follows are molecules tested on Jurkat (assay: Inhibitory concentration required for 50% apoptosis induction was evaluated using jurkat cells (T-lymphoma cells)). Conditions: Homo sapiens.
Assay type: functional, cell-based
Method in brief: as §1

| SMILES | IC50 |
| --- | --- |
| CCCCCCCCCCCCCCC(CO)NC(=O)OC(C)(C)C (stereo not given) | 28 µM |
| CCCCCCCCCCCCCCC(CN(CC(=O)OCC)CC(=O)OCC)NC(=O)OC(C)(C)C (stereo not given) | > 60 µM |
| CCCCCCCCCCCCCCC(N)CN(CC(=O)OCC)CC(=O)OCC (stereo not given) | 32 µM |
| CCCCCCCCCCCCCCC(CNCC)NC(=O)OC(C)(C)C (stereo not given) | 6 µM |
| CCCCCCCCCCCCCCC(CNCCCCC(=O)O)NC(=O)OC(C)(C)C (stereo not given) | 18 µM |
| CCCCCCCCCCCCCCC(COCc1ccccc1)NC(=O)CCC(=O)O (stereo not given) | 30 µM |
| CCCCCCCCCCCCCCC(N)COCc1ccccc1 (stereo not given) | 3 µM |
| CCCCCCCCCCCCCCC(COCc1ccccc1)N(CC)CC (stereo not given) | 20 µM |
| CCCCCCCCCCCCCCC(COCc1ccccc1)NCC(=O)O (stereo not given) | 3 µM |
| CCCCCCCCCCCCCCC(N)CN(CC)CC (stereo not given) | 7 µM |
| CCCCCCCCCCCCCCC(CN)NC(=O)OC(C)(C)C (stereo not given) | 6 µM |
| CCCCCCCCCCCCCCC(CO)NCC (stereo not given) | 6 µM |
| CCCCCCCCCCCCCCC(N)CNCC(=O)O (stereo not given) | 31 µM |
| CCCCCCCCCCCCCCC(CO)NC(=O)CCCC(=O)O (stereo not given) | 24 µM |
| CCCCCCCCCCCCCCC(N)CNCCCCC(=O)O (stereo not given) | 55 µM |
| CCCCCCCCCCCCCCC(COCc1ccccc1)NC(=O)CCCC(=O)O (stereo not given) | > 50 µM |
| CCCCCCCCCCCCCCC(COCc1ccccc1)NCC (stereo not given) | 6 µM |

Results, then the molecule that gave them:

| IC50 | SMILES |
| --- | --- |
| 21 µM | CCCCCCCCCCCCCCC(CN(CC)CC)NC(=O)OC(C)(C)C (stereo not given) |
| 55 µM | CCCCCCCCCCCCCCC(N)CN (stereo not given) |
| 28 µM | CCCCCCCCCCCCCCC(CNCC(=O)OCC)NC(=O)OC(C)(C)C (stereo not given) |
| 7 µM | CCCCCCCCCCCCCCC(N)CO (stereo not given) |
| 6 µM | CCCCCCCCCCCCCCC(CO)NCCCCCC (stereo not given) |
| 1 µM | CCCCCCCCCCCCCCC(CO)N(CC)CC (stereo not given) |
| 27 µM | CCCCCCCCCCCCCCC(O)CNCc1ccccc1 (stereo not given) |
| 6 µM | CCCCCCCCCCCCCCC(O)CNC1CCCCC1 (stereo not given) |
